Assay outcomes from PubChem BioAssay.
Shown is part of a subset that was picked to be rich in hits.
Insulin prom act: TRM-6 insulin promoter activation | TRM-6 cells (human fetal islet line), insulin promoter eGFP reporter, imaging; plate-scaled: unstimulated 0, stimulated control 100 | 130,000 tested, 0.81% active | AID 1296 | activation, % at 2 µM;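 active means activation at 2 µM above a set limit, confirmed on inspection of the cell images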;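 further: share of cells whose green reporter signal exceeds an intensity cutoff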
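test system = TRM-6 insulin promoter–eGFP reporter cells | benchmarks = stimulated versus unstimulated wells as plate controls | read-out basis = percent cells above green-intensity threshold, converted to percent activation versus plate controls | detection = fixed-cell fluorescence microscopy, eGFP plus Hoechst | incubation = tamoxifen pre-incubation 15 h overnight, then compound exposure 48 h at 37 °C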
Each line names hits and unclear results; the compound was inactive in the other large screens.

c1ccc(-c2nn3nnnc3c3ccccc23)cc1	none
CCC(/C=N/NC(=O)CCCCC(=O)N/N=C/C(CC)CC)CC	none
Cc1ccccc1C(=O)NC(=S)Nc1ccccc1N1CCCC1	none
CCNC(=O)c1ccccc1CCc1ccccc1	none
COc1ccc(Br)cc1C(=O)O	none
CC(C)Cn1[nH]c2c3c(ccc2c1=O)C(=O)c1ccccc1C3=O	none
CCc1nnc(NC(=O)CSc2ccc(-c3ccco3)nn2)s1	none
O=C(CN(Cc1cccs1)C(=O)CSc1nnc(COc2ccccc2)o1)NC1CCCCC1	none
CC(C)C(NS(=O)(=O)c1cccs1)C(=O)NCCN1CCN(c2ccccc2)CC1 (centres undefined)	none
O=C(N/N=C/C=C/c1ccco1)/C(=C/c1ccccc1)NC(=O)c1ccccc1	none
O=c1oc2cc(Cl)ccc2n1CSc1nc2ccccc2s1	none
CCN(CC)CC(=O)N1c2ccccc2Sc2ccc(Cl)cc21	none
N#CCC(=O)c1sccc1-n1cccc1	none
Cc1cc(C)cc(Nc2c(F)c(F)c(F)c(F)c2C(=O)O)c1	none
COC(=O)C1=C(C)Nc2nnnn2C1c1ccccc1Cl (centres undefined)	none
O=C(Nc1ccccc1N1CCOCC1)c1ccccc1NS(=O)(=O)c1ccc(F)cc1	none
CCOC(=O)c1nnsc1Nc1ccc(C)c(C)c1	none
COc1cc(OC)c(NC(=O)CCNS(=O)(=O)c2ccc3c(c2)oc(=O)n3C)cc1Cl	none
Cc1sc2ncnc(OCC(=O)NCc3cccs3)c2c1C	none
O=C1c2cccnc2C(=O)N1Cc1ccccc1	none
CN(C(=S)NC(=O)c1ccccc1Br)C1CCCCC1	Insulin prom act 222.6
O=C(CC1C(=O)NCCN1Cc1ccccc1C(F)(F)F)NCCc1ccccn1 (centres undefined)	none
Cc1ccc(OCC(=O)Nc2ccc(S(=O)(=O)N3CCN(C)CC3)cc2)cc1	Insulin prom act 406
COc1ccc(OC)c(-n2c(=S)[nH]c3cc(C(=O)NCCCN4CCCC4=O)ccc3c2=O)c1	none
CS(=O)(=O)N(CC(=O)NCCSc1ccccn1)c1cccc2ccccc12	none
COc1ccc(CN2CC(C(=O)NCCC3=CCCCC3)CC2=O)cc1 (centres undefined)	none
O=C1CSc2ccc(C(=O)Nc3cccc(S(=O)(=O)Nc4ccc(Br)cc4)c3)cc2N1	none
CC(C)NC(=O)c1ccc(COCC(F)(F)C(F)F)cc1	Insulin prom act 80.0
COc1ccc(Br)cc1C(=O)Nc1ccc(C(=O)O)cc1	Insulin prom act 341.2
CCCCCCN=CC1=C(O)C(C(=O)OC)C(C)(C)CC1=O (centres undefined)	none
Cc1noc(NS(=O)(=O)c2ccc(NC(=O)CCN3C(=O)c4ccccc4C3=O)cc2)c1C	none
O=Nc1c(O)n(Cc2ccc(Cl)c(Cl)c2)c2ccccc12	none
O=C(COC(=O)c1c(Cl)ccc(Cl)c1Cl)NC(=O)NCc1ccccc1	none
CC(C)(C)NC(=O)CN(C(=O)CS(=O)CC(=O)Nc1ccc(F)cc1)c1ccc2c(c1)OCCO2 (centres undefined)	none
Oc1c(Br)cc(C2N=C(c3ccccc3Cl)NO2)cc1Br (centres undefined)	none
CC(C)[C@@H]1NC(=O)c2cc([N+](=O)[O-])cc(I)c2NCCCC[C@@H](C(=O)NC(CC(=O)O)C(N)=O)NC(=O)[C@H](CO)NC1=O (some centres undefined)	none
Cc1cc(C)c(S(=O)(=O)NCC2CCC(C(=O)NCCCN3CCOCC3)CC2)c(C)c1 (centres undefined)	none
COc1ccc(S(=O)(=O)N2CCN(CC(=O)Nc3cccc(F)c3)CC2)cc1	none
O=C(c1ccccc1)c1ccc(CN2C(=O)c3ccccc3C2=O)o1	none
O=C(Nc1cc(C(F)(F)F)ccc1N1CCOCC1)c1cncc(Br)c1	none
O=C(Nc1ccc2c(c1)OCO2)C1CCCCN1S(=O)(=O)c1ccccc1 (centres undefined)	none
O=C(Cc1c[nH]c2ccccc12)NCc1ccc(Cl)cc1Cl	none
O=C(Cn1cc(C(=O)C(F)(F)F)c2ccccc21)NCc1ccco1	none
CCN(CC)c1cc(C)c2cc(NC(=O)c3ccc(Br)o3)ccc2n1	none
O=C(Nc1ccccc1N1CCOCC1)c1ccc2c(c1)OCO2	Insulin prom act 366.7
O=C1c2cccc3c(O)ccc(c23)C(=O)N1Cc1ccccc1	Insulin prom act 233.3
COc1cc(C2C(C#N)=C(N)OC3=C2C(=O)CC(C)(C)C3)ccc1OC(=O)N1CCOCC1 (centres undefined)	Insulin prom act 600.0
O=C(CCn1c(=O)oc2ccccc21)N1CCN(c2ccccc2Cl)CC1	none
CCC(C)(C(=O)NC1CCCC1)N(C)C(=O)Cc1c[nH]c2ccccc12 (centres undefined)	none
CCOC(=O)CNC(=O)C(Cc1ccccc1)NS(=O)(=O)c1cccs1 (centres undefined)	none
CCOC(=O)C1=C(C)N(C)C(=S)NC1c1cc(OC)ccc1OC (centres undefined)	none
Cc1cccc(N2CCN(C(=O)CCCn3c(=S)[nH]c4cc5c(cc4c3=O)OCO5)CC2)c1C	none
COc1cccc(CN2CCC(N(CCc3ccccc3)Cc3ccccc3)CC2)c1OC	none
COc1ccc(/C=C2\NC(=S)N(CC3CCCO3)C2=O)c(OC)c1C (centres undefined)	none
CCN(CC)S(=O)(=O)c1cccc(C(=O)N[C@H](C(=O)OCC(=O)NC(=O)NC)C(C)C)c1	none
COc1ccc(S(=O)(=O)N(C)CC(=O)N2CCOCC2)cc1Cl	Insulin prom act 462.5
Nn1c(SCC(=O)Nc2ccc3c(c2)OCO3)nnc1-c1ccccc1	none
COc1cc2c3nnc(-c4ccc(F)cc4)c-3cn(Cc3ccccc3F)c2cc1OC	Insulin prom act 800
Cc1ccc(C(=O)NCC(=O)NCC(=O)OCc2ccc(F)cc2)cc1	none
CN(C)c1ccc(/C=C2\CCC/C(=C\c3ccccc3)C2=O)cc1	none
COCCn1c(SCc2ccccc2F)nc2ccccc2c1=O	none
Cc1nnsc1NC(=O)OCc1ccc(C(F)(F)F)cc1	none
COc1ccc(OCCN2C(=O)c3ccccc3C2=O)cc1	none
CCOC(=O)CC(=O)CSc1ncnc2c1cnn2-c1ccccc1	none
Cc1ccc(S(=O)(=O)NC(c2ccccc2)C(C)C(=O)n2nc(C)cc2C)cc1 (centres undefined)	Insulin prom act 117.4
Nc1nncn1C(=O)c1c(Cl)cccc1Cl	Insulin prom act 444
O=C(NCCCO)C(=O)NCCc1ccc(Cl)cc1	none
COc1ccc(/C=C2/C(=O)N=C(N)N2C)cc1OC	Insulin prom act 252.2
CCN(CC)c1ccc2c(Cl)c(Br)c(=O)oc2c1	Insulin prom act 133.3
Cc1ccc(-c2cc(-c3nnc(SCC(=O)NC(C)C(C)C)n3N)c3ccccc3n2)cc1 (centres undefined)	none
Cc1cc(Cl)cc(Cl)c1OCCOCCN(C)C	none
O=C(CSc1nnc(-c2ccncc2)n1CC1CCCO1)NCc1ccccc1 (centres undefined)	none
Cc1cc(C)cc(NC(=O)c2cccn2-c2ncc(C(F)(F)F)cc2Cl)c1	Insulin prom act 175
CCOC(=O)C1CCCN(S(=O)(=O)c2ccc(C)cc2)C1 (centres undefined)	none
CCOC(=O)c1[nH]c2ccccc2c1NC(=O)c1ccc(S(=O)(=O)N2CCCC2)cc1	none
O=C(Nc1ccccc1)c1ccc2c(c1)OCCO2	none
CCC(C)NC(=O)C(=O)NCC1CCCN1CC (centres undefined)	none
CC(=O)n1c(Cl)c(NC(=O)CCl)c2ccccc21	none
N=C1SCC(=O)N1c1ncc(Cc2cccc(Cl)c2)s1	Insulin prom act 408.3
O=C(CS(=O)(=O)c1c[nH]c2ccccc12)N1CCCCCC1	none
CC(C)Cn1c(NCCO)nc2ccccc21	none
Clc1ccc(-c2nnc(-c3ccccc3)o2)c(Cl)c1	none
Cc1c(Cl)cccc1NC(=O)CSCC(N)=O	none
CC1CCCCN1C(=O)c1ccc(COc2ccc([N+](=O)[O-])cc2)o1 (centres undefined)	Insulin prom act 380.0
CCn1cc(CNC(=O)CCSc2nc(-c3ccco3)cc(C(F)(F)F)n2)cn1	none
